Results pooled from the literature.
Compare with care: the assays were run in different laboratories. Converted amounts (≈) assume the structure as drawn.
Organism: Mycobacterium tuberculosis
Observed: microbial growth

With CCOC(=O)C1=C(C)NC(=O)NC1c1ccc([N+](=O)[O-])o1 (centres unmarked) the MIC was 20.1 µM (resazurin; H37RV).
The MIC of O=C1c2ccccc2NC(c2cc([N+](=O)[O-])ccc2O)N1/N=C/c1cc([N+](=O)[O-])ccc1O (centres unmarked) is reported as 64 µg/mL (ATCC25177 H37RA; 14 days).
With NNC(=O)c1ccncc1 the inhibition was 44% (resazurin; H37RV; 0.212 µM).
CCOC(=O)C1=C(C)NC(=S)NC1c1cn(-c2ccccc2)nc1-c1ccccc1 (centres unmarked) has an MIC of 59.7 µM (resazurin; H37RV).
With O=C(O)c1cn(C2CC2)c2cc(N3CCNCC3)c(F)cc2c1=O the MIC was 16 µg/mL (ATCC25177 H37RA; 14 days).
For CN[C@@H]1[C@H](O)[C@H](NC)[C@H]2O[C@@]3(O)C(=O)C[C@@H](C)O[C@H]3O[C@@H]2[C@H]1O, the MIC was 100 µg/mL (broth dilution; H37RV; 7 days).
CCCCOc1ccc2nc3ccc(=O)cc-3oc2c1 has an MIC90 of at most 10 µM (7 days).
CCOC(=O)C1=C(C)NC(=NNS(=O)(=O)c2ccccc2)NC1c1cn(-c2ccccc2)nc1-c1ccccc1 (centres unmarked) gave an MIC of 44.6 to 45.8 µM (resazurin; H37RV).
CSCOc1ccc2nc3ccc(=O)cc-3oc2c1 gave an MIC90 of 47 µM (≈ 12.8 µg/mL) (7 days).
CC[C@@H](CO)NCCN[C@@H](CC)CO has an MIC of 7.64 µM (resazurin; H37RV).
The MIC90 of CC(C)/N=c1\cc2n(-c3ccc(Cl)cc3)c3ccccc3nc-2cc1Nc1ccc(Cl)cc1 is reported as 0.39 µM (≈ 0.185 µg/mL) (7 days).
COc1c(N2CC3CCCN(C(=O)OCc4ccc([N+](=O)[O-])cc4)C3C2)c(F)cc2c(=O)c(C(=O)O)cn(C3CC3)c12 (centres unmarked) has an MIC of over 8 µM (H37RV).
The MIC90 of CC(=O)OCOc1ccc2nc3ccc(=O)cc-3oc2c1 is reported as 34 µM (7 days).
COc1c(N2CC3CCCNC3C2)c(F)cc2c(=O)c(C(=O)OCc3cnc([N+](=O)[O-])s3)cn(C3CC3)c12 (centres unmarked) gave an MIC of 0.25 µM (H37RV).
